In brackets after ≈: the same amount, converted by molar mass. Activity calls are given as the source filed them. The calls are words filed in the database; no cut-off is given here.

The source of these data is ChEMBL document CHEMBL3853321, “Optimization of Platelet-Derived Growth Factor Receptor (PDGFR) Inhibitors for Duration of Action, as an Inhaled Therapy for Lung Remodeling in Pulmonary Arterial Hypertension” (J Med Chem, 2016).

A short description of data set [1]: Transcellular permeability of the compound by PAMPA. The class given is ADME. A general note: The PAMPA barrier holds no transporters, so it reflects passive diffusion.
A short description of data set [2]: Solubility of the compound using 10%PEG200/[…]D5W by high-throughput assay. The class given is physicochemical. The essentials:
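Solubility determined in the intratracheal dosing vehicle, 10% PEG200/[…] D5W.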

In data set [3] the test system is Rattus norvegicus. The data set can be described thus: In vivo receptor occupancy at PDGFR-beta kinase domain in rat lung at 0.4 mg/kg, it measured after 7 hrs by immunoprecipitation assay. The data set is classed as functional.
A short description of data set [4]: Drug uptake in rat lung at 0.4 mg/kg, it at 7 hrs. The class given is ADME, organism-based. To be noted: inhaled or intranasal, read-out: Drug uptake. The essentials: (§1)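 Single intratracheal dose as a solution in 10% PEG200/[…] D5W vehicle; compound concentration measured in lung tissue at 7 h or 24 h after dosing.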
Data set [5] relates to Rattus norvegicus. The data set can be described thus: In vivo receptor occupancy at PDGFR-beta kinase domain in rat lung at 0.1 mg/kg, it measured after 7 hrs by immunoprecipitation assay. The class given is functional.
Data set [6] in a line: Drug uptake in rat lung at 0.1 mg/kg, it at 7 hrs. The data set is classed as ADME, organism-based. The settings on record: inhaled or intranasal, read-out: Drug uptake. The essentials:
as §1

The subject of data set [7] is Rattus norvegicus. The data set can be described thus: In vivo receptor occupancy at PDGFR-beta kinase domain in rat lung at 0.1 mg/kg, it measured after 24 hrs by immunoprecipitation assay. The class given is functional.
The nature of data set [8]: Drug uptake in rat lung at 0.1 mg/kg, it at 24 hrs. The data set is classed as ADME, organism-based. To be noted: inhaled or intranasal, read-out: Drug uptake. The essentials:
as §1

Data set [9] has as its system Rattus norvegicus. The experiment in a line: In vivo receptor occupancy at PDGFR-beta kinase domain in rat lung at 0.4 mg/kg, it measured after 24 hrs by immunoprecipitation assay. The class given is functional.
Data set [10] can be described thus: Drug uptake in rat lung at 0.4 mg/kg, it at 24 hrs. The data set is classed as ADME, organism-based. To be noted: inhaled or intranasal, read-out: Drug uptake. The essentials:
as §1

Data set [11] concerns the target Platelet-derived growth factor receptor alpha (Homo sapiens, UniProt P16234). The experiment in a line: Inhibition of PDGFRalpha kinase domain (unknown origin) assessed as reduction in probe peptide substrate phosphorylation by capillary electrophoresis.
The subject of data set [12] is Rattus norvegicus. The experiment in a line: In vivo receptor occupancy at PDGFR-beta kinase domain in rat lung at 1 mg/kg, it measured after 7 hrs by immunoprecipitation assay. The class given is functional.
The nature of data set [13]: Drug uptake in rat lung at 1 mg/kg, it at 7 hrs. To be noted: inhaled or intranasal, read-out: Drug uptake. The data set is classed as ADME, organism-based. The essentials:
as §1

The target in data set [14] is Voltage-gated inwardly rectifying potassium channel KCNH2 (Homo sapiens, UniProt Q12809). The data set can be described thus: Inhibition of human ERG.
Voltage-gated inwardly rectifying potassium channel KCNH2, sequence (Q12809 whole entry): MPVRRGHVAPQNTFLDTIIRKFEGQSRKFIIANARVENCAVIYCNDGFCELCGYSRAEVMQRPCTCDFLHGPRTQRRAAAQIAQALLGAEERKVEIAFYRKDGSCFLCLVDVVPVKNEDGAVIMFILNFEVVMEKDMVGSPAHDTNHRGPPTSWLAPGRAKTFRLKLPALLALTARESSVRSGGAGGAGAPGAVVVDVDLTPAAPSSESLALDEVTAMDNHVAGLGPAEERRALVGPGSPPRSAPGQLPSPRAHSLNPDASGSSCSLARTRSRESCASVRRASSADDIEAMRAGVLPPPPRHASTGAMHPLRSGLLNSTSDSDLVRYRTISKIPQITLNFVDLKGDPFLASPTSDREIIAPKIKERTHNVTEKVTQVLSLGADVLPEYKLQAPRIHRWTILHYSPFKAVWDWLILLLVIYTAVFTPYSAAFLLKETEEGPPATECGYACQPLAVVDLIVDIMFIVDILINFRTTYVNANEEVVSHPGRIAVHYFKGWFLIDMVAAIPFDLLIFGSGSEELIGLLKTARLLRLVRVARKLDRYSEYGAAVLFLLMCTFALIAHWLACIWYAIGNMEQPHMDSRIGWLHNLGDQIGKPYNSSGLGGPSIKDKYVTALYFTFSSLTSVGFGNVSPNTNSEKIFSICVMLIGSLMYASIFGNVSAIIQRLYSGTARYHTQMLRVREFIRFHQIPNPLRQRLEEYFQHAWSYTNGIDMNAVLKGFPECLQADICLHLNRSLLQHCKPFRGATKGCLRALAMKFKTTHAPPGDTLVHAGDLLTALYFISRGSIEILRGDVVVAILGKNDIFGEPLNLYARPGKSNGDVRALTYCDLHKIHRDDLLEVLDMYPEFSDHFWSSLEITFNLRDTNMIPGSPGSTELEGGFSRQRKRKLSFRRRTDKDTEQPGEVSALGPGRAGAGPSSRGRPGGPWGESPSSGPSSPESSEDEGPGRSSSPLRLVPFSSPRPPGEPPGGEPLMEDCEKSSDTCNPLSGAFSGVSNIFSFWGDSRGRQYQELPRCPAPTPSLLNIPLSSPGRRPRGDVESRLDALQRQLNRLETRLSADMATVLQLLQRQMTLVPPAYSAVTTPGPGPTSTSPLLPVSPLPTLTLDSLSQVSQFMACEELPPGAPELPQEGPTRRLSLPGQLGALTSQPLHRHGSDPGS
Data set [15] addresses T1, Muscarinic acetylcholine receptor M1 (Homo sapiens, UniProt P11229).
T1 sequence (P11229 whole entry): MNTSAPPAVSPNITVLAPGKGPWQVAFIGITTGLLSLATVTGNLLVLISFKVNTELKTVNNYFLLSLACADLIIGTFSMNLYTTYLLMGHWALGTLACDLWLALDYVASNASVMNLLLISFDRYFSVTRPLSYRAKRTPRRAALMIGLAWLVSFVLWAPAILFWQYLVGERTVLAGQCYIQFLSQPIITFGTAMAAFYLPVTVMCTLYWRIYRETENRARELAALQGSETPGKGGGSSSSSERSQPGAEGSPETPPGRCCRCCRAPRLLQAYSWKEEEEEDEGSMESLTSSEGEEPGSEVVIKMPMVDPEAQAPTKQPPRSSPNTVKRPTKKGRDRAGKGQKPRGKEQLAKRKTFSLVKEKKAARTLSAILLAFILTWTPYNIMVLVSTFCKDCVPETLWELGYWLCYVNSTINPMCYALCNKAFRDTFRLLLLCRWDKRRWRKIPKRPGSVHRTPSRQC
The data set can be described thus: Inhibition of M1 receptor (unknown origin).

For another data set, the target named is Histamine H3 receptor (Homo sapiens, UniProt Q9Y5N1). The experiment in a line: Inhibition of H3 receptor (unknown origin).
Histamine H3 receptor, sequence (Q9Y5N1 whole entry): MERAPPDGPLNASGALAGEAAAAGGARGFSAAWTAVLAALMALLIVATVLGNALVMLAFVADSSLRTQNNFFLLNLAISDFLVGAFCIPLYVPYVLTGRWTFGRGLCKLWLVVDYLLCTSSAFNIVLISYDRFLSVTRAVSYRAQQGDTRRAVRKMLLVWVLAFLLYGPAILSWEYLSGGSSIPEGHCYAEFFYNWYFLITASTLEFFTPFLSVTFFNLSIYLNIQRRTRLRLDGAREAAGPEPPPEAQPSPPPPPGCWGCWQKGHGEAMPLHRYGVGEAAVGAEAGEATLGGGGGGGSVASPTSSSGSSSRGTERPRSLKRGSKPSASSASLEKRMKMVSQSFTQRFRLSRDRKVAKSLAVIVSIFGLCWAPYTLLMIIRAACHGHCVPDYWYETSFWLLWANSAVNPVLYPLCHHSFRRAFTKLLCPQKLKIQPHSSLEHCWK
Data set [16] in a line: Drug uptake in blood of rat monocrotaline model of pulmonary arterial hypertension at 0.01 mg/kg, it. The data set is classed as ADME, organism-based. The settings on record: in vivo, inhaled_or_intranasal, read-out: Drug uptake.
Data set [17] is described as follows: Drug uptake in blood of rat monocrotaline model of pulmonary arterial hypertension at 0.03 mg/kg, it. To be noted: in vivo, inhaled_or_intranasal, read-out: Drug uptake. The class given is ADME, organism-based.
Data set [18] can be described thus: Drug uptake in blood of rat monocrotaline model of pulmonary arterial hypertension at 0.1 mg/kg, it. The data set is classed as ADME, organism-based. To be noted: in vivo, inhaled_or_intranasal, read-out: Drug uptake.
Data set [19] is described as follows: Half life in rat. The data set is classed as ADME. The settings on record: in vivo.
The nature of data set [20]: Oral bioavailability in it dosed rat. The data set is classed as ADME, organism-based. The settings on record: in vivo.
The subject of data set [21] is Rattus norvegicus. The data set can be described thus: Anti-remodeling activity in rat monocrotaline model of pulmonary arterial hypertension assessed as reduction in MCT-induced muscularization of small blood vessels in lung at 0.03 mg/kg, it administered twice daily for 7 days by histological analysis relative to control. The class given is functional. Also noted: scale not given: the % may be the effect or the level left. The essentials:
(§2)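 Rats given monocrotaline two weeks beforehand so pathology develops; compound then given intratracheally twice daily for seven days (therapeutic mode). Read-out: percentage of fully muscularized small pulmonary vessels; group values given as mean with SEM.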

The test system of data set [22] is Rattus norvegicus. The experiment in a line: Anti-remodeling activity in it dosed rat monocrotaline model of pulmonary arterial hypertension assessed as reduction in MCT-induced muscularization of small blood vessels in lung administered twice daily for 7 days by histological analysis. The data set is classed as functional. The settings on record: 168 h, read-out: MED. The essentials: as §2

A short description of data set [23]: Drug uptake in blood of rat monocrotaline model of pulmonary arterial hypertension at 100 mg/kg, po. The class given is ADME, organism-based. The settings on record: in vivo, read-out: Drug uptake.
Data set [24] relates to Rattus norvegicus. The experiment in a line: Anti-remodeling activity in rat monocrotaline model of pulmonary arterial hypertension assessed as reduction in MCT-induced muscularization of small blood vessels in lung at 100 mg/kg, po administered once daily for 7 days by histological analysis.

Platelet-derived growth factor receptor alpha, sequence (P16234 whole entry, the tested form may be a part): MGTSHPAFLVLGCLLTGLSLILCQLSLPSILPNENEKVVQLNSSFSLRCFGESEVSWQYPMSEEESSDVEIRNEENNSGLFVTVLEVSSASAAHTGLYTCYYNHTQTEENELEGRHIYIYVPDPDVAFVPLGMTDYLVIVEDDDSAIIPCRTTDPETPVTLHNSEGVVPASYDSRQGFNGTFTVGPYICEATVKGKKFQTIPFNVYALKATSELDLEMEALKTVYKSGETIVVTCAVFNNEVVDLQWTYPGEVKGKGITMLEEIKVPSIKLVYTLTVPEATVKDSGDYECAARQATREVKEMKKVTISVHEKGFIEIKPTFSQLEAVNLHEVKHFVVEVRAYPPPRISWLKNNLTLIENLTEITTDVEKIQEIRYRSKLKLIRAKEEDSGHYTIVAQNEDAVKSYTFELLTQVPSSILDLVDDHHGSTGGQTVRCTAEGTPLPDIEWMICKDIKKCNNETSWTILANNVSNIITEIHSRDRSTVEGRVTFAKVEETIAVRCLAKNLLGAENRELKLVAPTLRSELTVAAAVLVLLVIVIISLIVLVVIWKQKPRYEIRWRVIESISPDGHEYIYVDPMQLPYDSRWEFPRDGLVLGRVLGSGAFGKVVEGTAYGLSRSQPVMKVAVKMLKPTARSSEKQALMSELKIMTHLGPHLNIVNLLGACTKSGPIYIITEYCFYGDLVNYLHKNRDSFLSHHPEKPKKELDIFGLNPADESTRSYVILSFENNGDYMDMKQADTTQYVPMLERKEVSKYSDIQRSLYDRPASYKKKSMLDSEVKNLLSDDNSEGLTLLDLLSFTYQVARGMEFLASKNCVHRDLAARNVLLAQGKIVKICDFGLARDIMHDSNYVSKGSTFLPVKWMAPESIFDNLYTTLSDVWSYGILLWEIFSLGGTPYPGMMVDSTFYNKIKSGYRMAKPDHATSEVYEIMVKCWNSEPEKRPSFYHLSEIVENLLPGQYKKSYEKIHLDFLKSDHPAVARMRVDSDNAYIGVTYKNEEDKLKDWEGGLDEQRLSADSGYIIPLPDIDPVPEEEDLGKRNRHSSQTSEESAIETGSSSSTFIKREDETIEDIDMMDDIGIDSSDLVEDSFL

As a reminder, the solubility is how much of the substance goes into solution per volume. In turn, `CN1CCN(c2ccccc2CNC(=O)c2ccc(F)c(NC(=O)c3cnn4cc(-c5ccnn5C)ccc34)c2)CC1` had a permeability in [1] of 70%. Further, the solubility in data set [2] is above 1000 µg/mL. In the data set with Rattus norvegicus [3], this compound showed an Occ of 29%. Also, in data set [4], the concentration at 7 h turned out to be 221 nM.
For `Cn1cc(-c2ccn3c(C(=O)Nc4cc(C(=O)NCCN5CCCC5(C)C)ccc4F)cnc3c2)cn1`, in [1], the permeability worked out at 0.7%. Moreover, in data set [2], the solubility was above 1000 µg/mL. Moreover, the Occ in the data set on Rattus norvegicus [5] is reported as 82%; in the data set with Rattus norvegicus [7], 51%. Also, the concentration at 7 h in [6] turned out to be 1030 nM. Moreover, the concentration at 24 h in data set [8] is 420 nM.
Compound `CCN(CCNC(=O)c1ccc(F)c(NC(=O)c2cnc3cc(-c4ccnn4C)ccn23)c1)C(C)(C)C` registered a permeability in data set [1] of 23%.
As for `CN1CCN(c2ccccc2CNC(=O)c2ccc(F)c(NC(=O)c3cnc4cc(-c5ccnn5C)ccn34)c2)CC1`, in data set [1], the permeability came to 4.8%. This compound showed a solubility in data set [2] of 770 µg/mL (≈ 1360 µM). Also, the Occ in the data set with Rattus norvegicus [5] is on record as 54%; in the data set with Rattus norvegicus [3], 70%; in the data set on Rattus norvegicus [9], 9%. Further, the concentration at 7 h in [6] and in data set [4] was 687 nM throughout. Also, in data set [10], the concentration at 24 h came out at 60 nM.
In data set [1], `CN1CCN(c2ccccc2CNC(=O)c2ccc(F)c(NC(=O)c3cnc4cc(-c5cccnc5)ccn34)c2)CC1` gave a permeability of 23%.
Turning to `CN1CCN(c2ccccc2CNC(=O)c2ccc(F)c(NC(=O)c3cnc4cc(-c5cnn(C)c5)ccn34)c2)CC1`, in [1], the permeability was 26.3%.
Compound `Cn1nccc1-c1ccn2c(C(=O)Nc3cc(C(=O)NCCN4CCCC4(C)C)ccc3F)cnc2c1` displayed a permeability in data set [1] of 0.6%.
On the same count and under the same terms, to `CN1CCN(c2ccccc2CNC(=O)c2ccc(F)c(NC(=O)c3cnc4ccccn34)c2)CC1` belongs 83.1%.
By IC50 is commonly meant the concentration at which inhibition is half-maximal. `CN1CCN(c2ccccc2CNC(=O)c2ccc(F)c(NC(=O)c3cnc4cc(-c5cc[nH]n5)ccn34)c2)CC1` had a permeability in [1] of 0%. Moreover, the IC50 in data set [11] was below 0.1 nM.
As for `CN(CCNC(=O)c1ccc(F)c(NC(=O)c2cnc3cc(-c4ccnn4C)ccn23)c1)C(C)(C)C`, in [1], the permeability stood at 0%.
For `Cn1nccc1-c1ccn2c(C(=O)Nc3cc(C(=O)NCc4ccc(F)c(F)c4)ccc3F)cnc2c1`, in data set [1], the permeability worked out at 11%. The compound further returned a solubility in [2] below 10 µg/mL. Besides, the Occ in the data set with Rattus norvegicus [12] was 27%. Further, in [13], the concentration at 7 h was found to be 276 µM.
`Cn1nccc1-c1ccn2c(C(=O)Nc3cc(C(=O)NCC4CCC(C)(C)O4)ccc3F)cnc2c1` (centres undefined) had a permeability in [1] of 81%.
What is called half-life is the time in which the quantity being followed falls by half. As usually defined, the bioavailability is dose-corrected exposure relative to a reference, in per cent. Compound `Cc1ncc(C(=O)NCCN2CCCC2(C)C)cc1NC(=O)c1cnn2cc(-c3cnn(C)c3)ccc12` came in with a permeability in data set [1] of 4.7%. The values for the IC50 (in [14]; in [15]; against Histamine H3 receptor) were above 30 µM, 5 µM and 5 µM, respectively. This compound displayed a solubility in [2] above 1000 µg/mL. The Occ in the data set on Rattus norvegicus [5] was 88%; in the data set with Rattus norvegicus [7], 81%. The concentration at 7 h in [6] stood at 1300 nM. Also, the concentration at 24 h in data set [8] came to 680 nM. Besides, the concentration in data set [16] was found to be 210 nM; in [17], 750 nM; in data set [18], 1900 nM. For the same compound, the half-life in data set [19] is 840 min. Further, in [20], the bioavailability amounted to 90%. Further, in the data set with Rattus norvegicus [21], the Activity was determined as 14.3%. Moreover, the minimal effective dose in the data set with Rattus norvegicus [22] was 0.03 mg/kg.
In data set [1], `Cc1ncc(C(=O)NCc2ccccc2N2CCN(C)CC2)cc1NC(=O)c1cnn2cc(-c3ccnn3C)ccc12` displayed a permeability of 17%. Also, the solubility in data set [2] is above 1000 µg/mL. In the data set on Rattus norvegicus [3], this compound showed an Occ of 83%. The concentration at 7 h in data set [4] was found to be 3950 nM.
As to `Cc1ccc(NC(=O)c2ccc(CN3CCN(C)CC3)cc2)cc1Nc1nccc(-c2cccnc2)n1` [IMATINIB], the concentration in data set [23] was found to be 306 µM. The result in the data set with Rattus norvegicus [24] was Active.
Regarding `C[C@@H]1CCC[C@H](C)N1CCNC(=O)c1ccc(F)c(NC(=O)c2cnc3cc(-c4ccnn4C)ccn23)c1`, the permeability in data set [1] came out at 5.4%. Also, in data set [2], the concentration in solution (solubility) was 590 µg/mL (≈ 1140 µM). Further, the results for the Occ with Rattus norvegicus [5] and in the data set with Rattus norvegicus [7] were 75% and 0%, respectively. The concentration at 7 h in [6] turned out to be 302 nM. The concentration at 24 h in [8] stood at 44 nM.
